Experimental data as given in ChEMBL document CHEMBL1157325, “7alpha,20-epoxy-ent-kauranoids from Isodon parvifolius” (J Nat Prod, 2006).

What was measured:
Assay type in all cases: functional, cell-based
HT-29 = assay: Cytotoxicity against human HT29 cells after 72 hrs by SRB assay; details: HT-29, 72 h
Outline: (§1)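 Adherent tumour cells seeded 24 h before treatment, then exposed continuously to a range of compound concentrations for 72 h. Cells were then fixed and stained with sulforhodamine B to read growth, and IC50 values were derived from the concentration series.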

K562 = assay: Cytotoxicity against human K562 cells after 72 hrs by SRB assay; details: K562, 72 h
A549 = assay: Cytotoxicity against human A549 cells after 72 hrs by SRB assay; details: A549, 72 h; outline: as §1

| Structure (SMILES) | IC50 (HT-29) [µM] | IC50 (K562) [µM] | IC50 (A549) [µM] |
| --- | --- | --- | --- |
| C=C1[C@@H]2C[C@@H](OC(C)=O)[C@H]3[C@@]45CO[C@@](O)(C(=O)[C@@H]4C(C)(C)CC[C@@H]5OC(C)=O)[C@]3(C2)[C@@H]1OC(C)=O [PARVIFOLINE G] | > 100 | > 100 | > 100 |
| C=C1C(=O)[C@]23C[C@H]1C[C@H](OC(C)=O)[C@H]2[C@@]12CO[C@@]3(O)[C@@H](O)[C@@H]1C(C)(C)CC[C@@H]2O [PARVIFOLINE H] | > 100 | > 100 | > 100 |
| C=C1C(=O)[C@]23C[C@H]1C[C@H](O)[C@H]2[C@@]12CO[C@@]3(O)[C@@H](O)[C@@H]1C(C)(C)CC[C@@H]2OC(C)=O [PARVIFOLINE I] | > 100 | > 100 | > 100 |
| C=C1C(=O)[C@]23C[C@H]1[C@@H](O)C=C2[C@@]12CO[C@@]3(O)[C@@H](O)[C@@H]1C(C)(C)CC[C@@H]2O [PARVIFOLINE F] | > 100 | > 100 | > 100 |
| C=C1C(=O)[C@]23C[C@H]1CC[C@H]2[C@@]12CO[C@@]3(O)[C@@H](O)[C@@H]1[C@@](C)(CO)CC[C@@H]2O [PARVIFOLINE C] |  | 13.8 |  |
| COC[C@H]1C(=O)[C@]23C[C@H]1C[C@H](OC(C)=O)[C@H]2[C@@]12CO[C@@]3(O)[C@@H](O)[C@@H]1C(C)(C)CC[C@@H]2O [PARVIFOLINE J] | > 100 | > 100 | > 100 |
| C=C1C(=O)[C@]23[C@H](O)[C@H]1CC[C@H]2[C@@]12CO[C@@]3(O)[C@@H](O)[C@@H]1[C@@](C)(CO)CC[C@@H]2O [PARVIFOLINE D] | > 100 | > 100 | > 100 |
